From PMC4242840 (The Journal of Cell Biology, 2014)

B1: Rsa4 Y448E (protein)
chain: MSTLIPPPSKKQKKEAQLPREVAIIPKDLPNVSIKFQALDTGDNVGGALRVPGAISEKQLEELLNQLNGTSDDPVPYTFSCTIQGKKASDPVKTIDITDNLYSSLIKPGYNSTEDQITLLYTPRAVFKVKPVTRSSSAIAGHGSTILCSAFAPHTSSRMVTGAGDNTARIWDCDTQTPMHTLKGHYNWVLCVSWSPDGEVIATGSMDNTIRLWDPKSGQCLGDALRGHSKWITSLSWEPIHLVKPGSKPRLASSSKDGTIKIWDTVSRVCQYTMSGHTNSVSCVKWGGQGLLYSGSHDRTVRVWDINSQGRCINILKSHAHWVNHLSLSTDYALRIGAFDHTGKKPSTPEEAQKKALENYEKICKKNGNSEEMMVTASDDYTMFLWNPLKSTKPIARMTGHQKLVNHVAFSPDGRYIVSASFDNSIKLWDGRDGKFISTFRGHVASVEQVAWSSDCRLLVSCSKDTTLKVWDVRTRKLSVDLPGHKDEVYTVDWSVDGKRVCSGGKDKMVRLWTH
B2: Rpl5Δloop2+3 (protein)
chain: MAFQKDAKSSAYSSRFQTPFRRRREGKTDYYQRKRLVTQHKAKYNTPKYRLVVRFTNKDIICQIISSTITGDVVLAAAYSHELPRYGITHGLTNWAAAYATGLLIARRTLQKLGLDETYKGPRPFKVFLDIGLQRTTTGARVFGALKGASDGGLYVPHSENRFPGWDRIFGGHVSQYMEELADDDEERFSELFKGYLADDIDADSLEDIYTSAHEAIRADPAFKPTEKKFTKEQYAAESKKYRQTKLSKEERAARVAAKIAALAGQQ

Assays:
Nsa2 = assay: in vitro binding assay of Rsa4 mutants with MBP-Nsa2; set-up: species or system Saccharomyces cerevisiae; conditions: immobilized MBP-Nsa2, HIS-TEV-Rsa4 mutant in E. coli lysate; SDS-PAGE
How it was run: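 Bait and prey were expressed in E. coli by IPTG induction for 3 h. MBP-Nsa2 was prepurified on SP Sepharose and bound to amylose resin; HIS-TEV-Rsa4 variants were Ni-NTA-purified. Beads were incubated 45 min with a 5× excess of Rsa4 mixed with MBP-depleted E. coli lysate as competitor. Beads were washed in 20 mM Hepes pH 7.5, 200 mM NaCl, 1 mM DTT and eluted in SDS sample buffer (10 min, 65°C). Eluates were run on 4–12% SDS-PAGE with Coomassie staining.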

[1] = test system: Rsa4 shuffle strain (rsa4Δ); assay: complementation of rsa4Δ; format: cell-based, Saccharomyces cerevisiae; conditions: SDC+FOA, 30°C, 2 d
wild-type yeast growth = assay: dominant-negative phenotype upon GAL overexpression in wild-type yeast; format: cell-based, Saccharomyces cerevisiae; conditions: GAL promoter, galactose medium, 30°C, 2 or 3 d
pre-60S particles [2] = assay: association with pre-60S particles; format: cell-based, Saccharomyces cerevisiae; conditions: 10–50% sucrose gradient, anti-ProtA Western blot
How it was run: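 Wild-type yeast expressed plasmid-borne NSA2-FTpA or nsa2 Y90A-FTpA. Cells were treated with cycloheximide for 15 min and lysed with glass beads. Whole-cell lysates were fractionated on 10–50% sucrose gradients (16 h, 27,000 rpm, 0.4 ml fractions), and fractions were probed by Western blot with anti-ProtA to detect tagged Nsa2.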

RPL5 shuffle strain = assay: complementation of rpl5Δ; format: cell-based, Saccharomyces cerevisiae; conditions: SDC+FOA, 30°C, 5 d
pre-60S particles [3] = assay: affinity purification of Rpl5-FTpA constructs; format: cell-based, Saccharomyces cerevisiae; conditions: Flag-TEV-ProtA bait
How it was run: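 Rpl5 variants tagged with Flag-TEV-ProtA were purified from a 2-liter yeast culture pellet. Steps: IgG-Sepharose 90 min, TEV elution 120 min, FLAG beads 45 min, FLAG-peptide elution. Eluates were run alongside pre-60S particles purified via Nsa2-FTpA and FTpA-Rsa4, then analysed by SDS-PAGE and Western blot.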

[4] = test system: intracellular localization in yeast; assay: in vivo localization of Rpl5-GFP; format: cell-based, Saccharomyces cerevisiae; conditions: GFP fusion, wild-type strain, fluorescence microscopy
How it was run: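 A wild-type strain carried plasmid-borne Rpl5-GFP or Rpl5 Δloop2+3-GFP. Cells were grown to ~OD 0.5 in selective medium at 30°C, harvested and washed in water. They were imaged by fluorescence microscopy at room temperature (100×, NA 1.4 oil objective, EGFP filter set).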

Row | binding to Nsa2 (Nsa2) | Molecule | growth / viability (complementation) [1] | dominant-negative phenotype upon overexpression (wild-type yeast growth) | association with pre-60S particles (pre-60S particles [2]) | growth / viability (complementation) (RPL5 shuffle strain) | co-purified Spb1 and Nop2 (pre-60S particles [3]) | co-purified particles / Syo1 (pre-60S particles [3]) | co-purified Nsa2 (pre-60S particles [3]; SDS-PAGE and Western blot) | co-purified Rpl10 (uL16) (pre-60S particles [3]; SDS-PAGE and Western blot) | co-purified Rsa4 (pre-60S particles [3]; SDS-PAGE and Western blot) | intracellular localization [4]
1 | impaired binding to Nsa2 in vitro | B1 | blocked cell growth in vivo | less pronounced dominant-negative phenotype | partly impaired in association with pre-60S particles | – | – | – | – | – | – | –
2 | – | B2 | – | – | – | lethal phenotype | enriched | recovered its import factor Syo1 ([Kressler et al., 2012a]) and pre-60S particles | normal amounts of Nsa2 | lacked Rpl10 (uL16) | reduced levels of Rsa4 | accumulated inside the nucleus
